Test results from ChEMBL document CHEMBL1137436, “Development of Tyrocidine A analogues with improved antibacterial activity” (2007).
≈ marks a conversion by molar mass, not a printed value. Where a SMILES comes first, the peptide text is derived from it. [ ]: non-standard residue; d: D form. Orn = NCCC[C@H](N)C(=O)O

What was measured:
[1] = system: Bacillus cereus; assay: Antibacterial activity against Bacillus cereus MRL 18731 in presence of 25 mg/L calcium by microdilution method; type: functional
How it was run: (§1)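 CLSI broth microdilution MIC. Compounds dissolved in cation-adjusted Mueller-Hinton broth (CAMHB), or in a little DMSO then broth. Overnight cultures suspended in saline to 0.5 McFarland, diluted 1:100 in CAMHB, added to wells of diluted compound. Drug-free wells quantitatively subcultured to confirm actual colony counts. Calcium at 25 or 50 mg/L.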

[2] = system: Enterococcus faecalis; assay: Antibacterial activity against Enterococcus faecalis ATCC 29212 in presence of 25 mg/L calcium by microdilution method; type: functional
How it was run: (§2)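 CLSI broth microdilution in cation-adjusted Mueller-Hinton broth (CAMHB); compounds dissolved in CAMHB or a little DMSO then broth. Overnight cultures suspended in saline to 0.5 McFarland, diluted 1:100 in CAMHB and added to wells of diluted compound. Drug-free wells subcultured quantitatively for actual colony counts. Calcium at 25 or 50 mg/L as the line states.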

[3] = system: Staphylococcus epidermidis; assay: Antibacterial activity against methicillin-resistant Staphylococcus epidermidis MRL 19010 in presence of 25 mg/L calcium by microdilution method; type: functional; how it was run: as §2
[4] = system: Bacillus subtilis; assay: Antibacterial activity against Bacillus subtilis MRL 18734 in presence of 25 mg/L calcium by microdilution method; type: functional; how it was run: as §1
[5] = system: Enterococcus faecalis; assay: Antibacterial activity against vancomycin-resistant Enterococcus faecalis MRL 17001 in presence of 25 mg/L calcium by microdilution method; type: functional; how it was run: as §2
[6] = system: Staphylococcus aureus; assay: Antibacterial activity against methicillin-resistant Staphylococcus aureus ATCC 33592 in presence of 25 mg/L calcium by microdilution method; type: functional; how it was run: as §2
[7] = system: Staphylococcus aureus; assay: Antibacterial activity against methicillin-susceptible Staphylococcus aureus ATCC 29213 in presence of 25 mg/L calcium by microdilution method; type: functional; how it was run: as §2
[8] = system: Escherichia coli; assay: Antibacterial activity against Escherichia coli ATCC 25922 in presence of 25 mg/L calcium by microdilution method; type: functional; how it was run: as §1
[9] = system: Bacillus cereus; assay: Antibacterial activity against Bacillus cereus MRL 18731 in presence of 50 mg/L calcium by microdilution method; type: functional
How it was run: (§3)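 CLSI broth microdilution. Compounds dissolved in cation-adjusted Mueller-Hinton broth (CAMHB), or in a small amount of DMSO followed by broth. Overnight cultures suspended in saline to 0.5 McFarland, diluted 1:100 in CAMHB and added to wells of diluted compound. Drug-free wells subcultured quantitatively to give actual colony counts. Calcium tested at 50 mg/L, alongside the standard 25 mg/L.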

[10] = system: Staphylococcus epidermidis; assay: Antibacterial activity against methicillin-resistant Staphylococcus epidermidis MRL 19010 in presence of 50 mg/L calcium by microdilution method; type: functional; how it was run: as §2
[11] = system: Bacillus subtilis; assay: Antibacterial activity against Bacillus subtilis MRL 18734 in presence of 50 mg/L calcium by microdilution method; type: functional; how it was run: as §3
[12] = system: Staphylococcus aureus; assay: microbe, parasite or virus in culture; settings: ATCC 29213
[13] = system: Enterococcus faecalis; assay: Antibacterial activity against Enterococcus faecalis ATCC 29212 in presence of 50 mg/L calcium by microdilution method; type: functional; how it was run: as §2
[14] = system: Staphylococcus aureus; assay: microbe, parasite or virus in culture; settings: ATCC 33592
[15] = system: Enterococcus faecalis; assay: Antibacterial activity against vancomycin-resistant Enterococcus faecalis MRL 17001 in presence of 50 mg/L calcium by microdilution method; type: functional; how it was run: as §2
[16] = system: Escherichia coli; assay: Antibacterial activity against Escherichia coli ATCC 25922 in presence of 50 mg/L calcium by microdilution method; type: functional; how it was run: as §1

| SMILES | MIC [1] [µg/mL] | MIC [2] [µg/mL] | MIC [3] [µg/mL] | MIC [4] [µg/mL] | MIC [5] [µg/mL] | MIC [6] [µg/mL] | MIC [7] [µg/mL] | MIC [8] [µg/mL] | MIC [9] [µg/mL] | MIC [10] [µg/mL] | MIC [11] [µg/mL] | MIC [12] [µg/mL] | MIC [13] [µg/mL] | MIC [14] [µg/mL] | MIC [15] [µg/mL] | MIC [16] [µg/mL] |
| --- | --- | --- | --- | --- | --- | --- | --- | --- | --- | --- | --- | --- | --- | --- | --- | --- |
| CC(C)C[C@@H]1NC(=O)[C@H](CCCN)NC(=O)[C@H](C(C)C)NC(=O)[C@H](Cc2c(F)c(F)c(F)c(F)c2F)NC(=O)[C@H](CCC(N)=O)NC(=O)[C@H](CC(N)=O)NC(=O)[C@@H](Cc2ccccc2)NC(=O)[C@H](Cc2ccccc2)NC(=O)[C@@H]2CCCN2C(=O)[C@@H](Cc2ccccc2)NC1=O | 8 | 2 | 2 | 8 | 2 | 16 | 16 | > 256 | – | – | – | – | – | – | – | – |
| CC(C)C[C@@H]1NC(=O)[C@H](CCCN)NC(=O)[C@H](C(C)C)NC(=O)[C@H](Cc2c(F)c(F)c(F)c(F)c2F)NC(=O)[C@H](CCC(N)=O)NC(=O)[C@H](CC(N)=O)NC(=O)[C@@H](Cc2ccccc2)NC(=O)[C@H](Cc2c(F)c(F)c(F)c(F)c2F)NC(=O)[C@@H]2CCCN2C(=O)[C@@H](Cc2ccccc2)NC1=O | 256 | 32 | 256 | 128 | 32 | > 256 | > 256 | > 256 | – | – | – | – | – | – | – | – |
| CCCCCCCCCC(=O)N[C@@H](Cc1c[nH]c2ccccc12)C(=O)N[C@H](CC(N)=O)C(=O)N[C@@H](CC(=O)O)C(=O)N[C@@H]1C(=O)NCC(=O)N[C@@H](CCCN)C(=O)N[C@@H](CC(=O)O)C(=O)N[C@H](C)C(=O)N[C@@H](CC(=O)O)C(=O)NCC(=O)N[C@H](CO)C(=O)N[C@@H]([C@H](C)CC(=O)O)C(=O)N[C@@H](CC(=O)c2ccccc2N)C(=O)O[C@@H]1C | 0.5 | 1 | 1 | 1 | 2 | 1 | 1 | > 128 | 0.25 | 0.5 | 0.25 | 0.25 (≈ 0.154 µM) | 1 | 0.25 (≈ 0.154 µM) | 1 | > 128 |
| CC(C)C[C@@H]1NC(=O)[C@H](CCCN)NC(=O)[C@H](C(C)C)NC(=O)[C@H](Cc2ccc(O)cc2)NC(=O)[C@H](CCCCN)NC(=O)[C@H](CC(N)=O)NC(=O)[C@@H](Cc2ccccc2)NC(=O)[C@H](Cc2ccccc2)NC(=O)[C@@H]2CCCN2C(=O)[C@@H](Cc2ccccc2)NC1=O (cyclo(F[dF]NKYV[Orn]L[dF]P)) | 2 | 2 | 2 | 2 | 2 | 4 | 4 | 128 | – | – | – | – | – | – | – | – |
| CC(C)C[C@@H]1NC(=O)[C@H](CCCN)NC(=O)[C@H](C(C)C)NC(=O)[C@H](Cc2ccc(O)cc2)NC(=O)[C@H](CCC(N)=O)NC(=O)[C@H](CC(N)=O)NC(=O)[C@@H](Cc2ccccc2)NC(=O)[C@H](Cc2ccccc2)NC(=O)[C@@H]2CCCN2C(=O)[C@@H](Cc2ccccc2)NC1=O [TYROCIDINE A] (cyclo(F[dF]NQYV[Orn]L[dF]P)) | 16 | 16 | 16 | 16 | 16 | 32 | 32 | > 128 | – | – | – | – | – | – | – | – |
